Results on five molecules are retold here after PubChem BioAssay AID588837 (Broad Institute, 2011).

Activity calls are given as the source filed them. The rule behind the calls is not given here.

For this assay, the target named is Scavenger receptor class B member 1 (Mus musculus) (UniProt Q61009). The assay can be described thus: [3H]CE-HDL uptake via mutant mSR-BI – C384S mutant cells, scintillation, powder samples, mechanism study for SR-BI HDL uptake inhibitor project, late-stage follow-up (AID 588837). The note with it: CHO ldlA C384S mSR-BI, 2 h, at 1 µM, active compounds read low. The essentials: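 Test system: CHO cells lacking LDL receptor, overexpressing C384S mutant SR-BI; Buffer or medium: Ham's F12K medium with 0.5% fatty acid-free BSA; Compound: 0.5% DMSO with compound; Timing: 1 h pretreatment plus 2 h uptake at 37 °C; Signal: scintillation counting of cell-associated tritium label; Controls: 40-fold excess unlabeled HDL defining nonspecific background uptake.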
Sequence of Scavenger receptor class B member 1 (Mus musculus) (Q61009 whole entry C384S): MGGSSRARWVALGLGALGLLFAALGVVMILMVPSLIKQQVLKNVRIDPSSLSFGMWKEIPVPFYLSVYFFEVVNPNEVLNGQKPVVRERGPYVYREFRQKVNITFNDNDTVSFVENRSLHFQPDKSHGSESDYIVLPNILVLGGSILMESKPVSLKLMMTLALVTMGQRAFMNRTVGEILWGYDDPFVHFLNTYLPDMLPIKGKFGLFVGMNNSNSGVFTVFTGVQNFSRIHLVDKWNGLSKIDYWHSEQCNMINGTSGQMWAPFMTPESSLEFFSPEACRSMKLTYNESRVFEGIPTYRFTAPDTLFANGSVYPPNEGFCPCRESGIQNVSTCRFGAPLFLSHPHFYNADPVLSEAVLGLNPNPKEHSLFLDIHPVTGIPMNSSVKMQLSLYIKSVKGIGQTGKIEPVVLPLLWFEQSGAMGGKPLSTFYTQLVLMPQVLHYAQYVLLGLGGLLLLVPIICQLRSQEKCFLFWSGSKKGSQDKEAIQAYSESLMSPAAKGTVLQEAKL
In the case of `CCOC(=O)N1CCC(NC(=O)c2ccc3c(c2)N(Cc2ccc(F)cc2)CCS3)CC1`, the cholesterol uptake is 78.2%. `O=C(Nc1ccc(Cl)cc1C(=O)c1ccc(Cl)cc1)c1cc(Br)ccc1NS(=O)(=O)c1ccc(Cl)cc1`: the cholesterol uptake was 121% (inactive). On to `COc1ccc(-c2nnn(CC(=O)N(C3CCCCC3)C(C)C(=O)NC3CCCC3)n2)cc1OC` (stereo not given), for which the cholesterol uptake was 89.4%. As to `Cc1ccc2oc(-c3cccc(NC(=O)c4cc(-n5cnnc5)ccc4Cl)c3)nc2c1`, the cholesterol uptake is 84.4%. Consider `CCC(=O)N1CCc2cc(-c3csc(NC(=O)c4ccco4)n3)ccc21`, for which the cholesterol uptake is 88.3%.
